# Active and inactive are the calls of the source. The calls are words filed in the database; no cut-off is given here.
# What was measured:
# Homo sapiens [1] = species on record: Homo sapiens; experiment: Compound (1 x 10e-4 M) was evaluated in vitro for its ability to inhibit the growth of the human epidermoid carcinoma KB; Inactive until maximum tested concentration of 1xe-4 M; format: functional
# L1210 = experiment: Compound (1 x 10e-4 M) was evaluated in vitro for its ability to inhibit the growth of the murine leukemia L1210; Inactive until maximum tested concentration of 1xe-4 M; format: functional, cell-based; conditions: Mus musculus
# HL-60 = experiment: Compound (1 x 10e-4 M) was evaluated in vitro for its ability to inhibit the growth of the human promyelocytic leukemia HL-60; Inactive until maximum tested concentration of 1xe-4 M; format: functional, cell-based
# P388 = experiment: Compound (1 x 10e-4 M) was evaluated in vitro for its ability to inhibit the growth of the murine leukemia P388; Inactive until maximum tested concentration of 1xe-4 M; format: functional, cell-based; conditions: Mus musculus
# Homo sapiens [2] = species on record: Homo sapiens; experiment: Compound (1 x 10e-4 M) was evaluated in vitro for its ability to inhibit the growth of the human epidermoid carcinoma KB; format: functional
# Method in brief: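 KB cells in exponential growth, in RPMI-1640 with antibiotics, 3 mM glutamine, 10 mM HEPES and 5% heat-inactivated newborn calf serum. Seeded at 5 × 10³ cells/well and exposed in quadruplicate to compound (DMSO ≤0.5% final), up to a maximum of 1×10^-4 M, for 48 h at 37 °C. [¹²⁵I]-5-iodo-2'-deoxyuridine plus 5-fluoro-2'-deoxyuridine then added for 18 h. Cells trypsin/EDTA-detached, filter-harvested and γ-counted. Inhibition expressed as % of control incorporation.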
Compound,ID50 (Homo sapiens [1]),ID50 (L1210),ID50 (HL-60),ID50 (P388),ID50 (Homo sapiens [2])
Nc1nc(Cl)cc2c1ccn2[C@@H]1O[C@H](CO)[C@@H](O)[C@H]1O,Inactive until maximum tested concentration of 1xe-4 M,Inactive until maximum tested concentration of 1xe-4 M,Inactive until maximum tested concentration of 1xe-4 M,Inactive until maximum tested concentration of 1xe-4 M,
Nc1ncnc2c1ccn2[C@@H]1O[C@H](CO)[C@@H](O)[C@H]1O,,,,,52 nM
Nc1nccc2c1ccn2[C@@H]1O[C@H](CO)[C@@H](O)[C@H]1O,Inactive until maximum tested concentration of 1xe-4 M,Inactive until maximum tested concentration of 1xe-4 M,Inactive until maximum tested concentration of 1xe-4 M,Inactive until maximum tested concentration of 1xe-4 M,
Nc1nc(Cl)cc2c1ccn2[C@H]1C[C@H](O)[C@@H](CO)O1,Inactive until maximum tested concentration of 1xe-4 M,Inactive until maximum tested concentration of 1xe-4 M,Inactive until maximum tested concentration of 1xe-4 M,Inactive until maximum tested concentration of 1xe-4 M,
Nc1nccc2c1ccn2[C@H]1C[C@H](O)[C@@H](CO)O1,Inactive until maximum tested concentration of 1xe-4 M,Inactive until maximum tested concentration of 1xe-4 M,Inactive until maximum tested concentration of 1xe-4 M,Inactive until maximum tested concentration of 1xe-4 M,

# Reference: ChEMBL document CHEMBL1124515, “3,7-Dideazapurine nucleosides. Synthesis and antitumor activity of 1-deazatubercidin and 2-chloro-2'-deoxy-3,7-dideazaadenosine” (1989)
